What was measured:
[1] = Growth inhibition of human A549 cells after 72 hrs by MTT assay; format: functional, cell-based
Summary of the method: (§1)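 Cells seeded at 5 × 10³ per well and incubated overnight in medium with 10% FBS. Medium then replaced with fresh medium containing compound at […] for 72 h. MTT (5 mg/mL stock, 20 µL per well) added for 4 h at 37 °C, formazan dissolved in DMSO, absorbance read at 570 nm. Each dose run in parallel triplicate. IC50 taken from mean absorbance versus concentration curves.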

[2] = Growth inhibition of human HepG2 cells after 72 hrs by MTT assay; format: functional, cell-based; summary of the method: as §1
[3] = Growth inhibition of human SH-SY5Y cells after 72 hrs by MTT assay; format: functional, cell-based; summary of the method: as §1
[4] = Growth inhibition of human HeLa cells after 72 hrs by MTT assay; format: functional, cell-based; summary of the method: as §1
[5] = biological target: T1, DNA topoisomerase 1 (Homo sapiens) (UniProt P11387); test: Inhibition of DNA topoisomerase 1 (unknown origin) assessed as reduction in relaxation of supercoiled pBR322 plasmid DNA at 100 uM incubated for 30 mins by agarose gel electrophoresis relative to control
T1 sequence (whole entry): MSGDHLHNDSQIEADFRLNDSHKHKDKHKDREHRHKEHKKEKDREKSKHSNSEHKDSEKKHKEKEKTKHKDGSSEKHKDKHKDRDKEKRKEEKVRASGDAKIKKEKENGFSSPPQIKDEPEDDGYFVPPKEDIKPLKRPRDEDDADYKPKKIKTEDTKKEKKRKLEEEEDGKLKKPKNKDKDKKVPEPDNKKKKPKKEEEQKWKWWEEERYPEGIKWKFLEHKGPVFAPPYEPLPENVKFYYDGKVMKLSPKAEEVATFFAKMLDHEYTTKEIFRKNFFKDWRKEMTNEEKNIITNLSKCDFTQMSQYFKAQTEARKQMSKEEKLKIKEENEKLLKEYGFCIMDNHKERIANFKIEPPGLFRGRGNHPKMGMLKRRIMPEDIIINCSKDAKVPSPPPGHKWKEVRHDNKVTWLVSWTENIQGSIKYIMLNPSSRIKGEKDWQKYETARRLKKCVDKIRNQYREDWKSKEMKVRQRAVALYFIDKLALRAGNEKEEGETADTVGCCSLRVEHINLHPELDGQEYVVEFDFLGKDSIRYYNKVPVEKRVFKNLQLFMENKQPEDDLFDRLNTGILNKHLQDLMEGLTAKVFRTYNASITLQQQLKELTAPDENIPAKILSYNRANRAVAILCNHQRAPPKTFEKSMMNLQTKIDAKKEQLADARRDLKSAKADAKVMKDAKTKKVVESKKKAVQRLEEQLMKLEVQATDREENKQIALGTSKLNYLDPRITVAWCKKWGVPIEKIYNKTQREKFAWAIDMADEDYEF
Summary of the method: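 Supercoiled pBR322 DNA incubated with Topo I in the presence or absence of compound for 30 min at 37 °C. Reaction stopped with dye solution of bromophenol blue, xylene cyanol and glycerol. Products run on 1% agarose in 1× TAE for 40 min, then EB-stained and UV-imaged. Inhibition rate derived from gel gray-scale analysis relative to control. Camptothecin served as positive control.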

[6] = biological target: T1, DNA topoisomerase 1 (Homo sapiens); test: Inhibition of DNA topoisomerase 1 (unknown origin) assessed as reduction in topoisomerase 1-DNA complex formation preincubated for 20 mins followed by supercoiled pBR322 plasmid DNA addition measured after 3 mins by electrophoretic mobility shift assay

Structure (SMILES) | IC50 ([1]; a549) [µM] | IC50 ([2]; hepg2) [µM] | IC50 ([3]; sh-sy5y) [µM] | IC50 ([4]; hela) [µM] | inhibition [5] [%] | IC50 ([1]; Homo sapiens, A549, 72 h) [µM] | IC50 ([4]; Homo sapiens, HeLa, 72 h) [µM] | IC50 ([2]; Homo sapiens, HepG2, 72 h) [µM] | IC50 ([3]; Homo sapiens, SH-SY5Y, 72 h) [µM] | inhibition [6]
O=C1O[C@@]23C[C@@H](C=CC2=C1C(O)c1ccc(Br)cc1)N1CCCC[C@@H]13 (stereo in doubt; 4a-4-b) | 6.3 | 14.1 | 22.3 | – | – | – | – | – | – | –
O=C1O[C@@]23C[C@@H](C=CC2=C1C(O)c1ccc(C(F)(F)F)cc1)N1CCCC[C@@H]13 (stereo in doubt; 4a-6-b) | 3.01 | 2.57 | 8.62 | 9.08 | – | – | – | – | – | –
O=C1O[C@@]23C[C@@H](C=CC2=C1C(O)c1ccc(Br)cc1)N1CCCC[C@@H]13 (stereo in doubt; 4a-4-a) | 6.24 | – | 22.4 | 12.8 | – | – | – | – | – | –
O=C1O[C@@]23C[C@@H](C=CC2=C1C(O)c1cccc(Cl)c1)N1CCCC[C@@H]13 (some centres not stated) | – | – | – | – | 35.3 | 11.1 | 15.6 | 17.8 | 27.8 | –
O=C1O[C@@]23C[C@@H](C=CC2=C1C(O)c1ccccc1Br)N1CCCC[C@@H]13 (some centres not stated) | – | – | – | – | 39.2 | 7.11 | 12.7 | 12.6 | 23.1 | –
N#Cc1ccc(C(O)C2=C3C=C[C@@H]4C[C@@]3(OC2=O)[C@H]2CCCCN42)cc1 (stereo in doubt; 4a-5-a) | 6.2 | 14.1 | 18.9 | 13.1 | – | – | – | – | – | –
O=C1O[C@@]23C[C@@H](C=CC2=C1C(O)c1ccc(Cl)cc1)N1CCCC[C@@H]13 (stereo in doubt; 4a-3) [listing 1 of 2 here] | – | – | – | – | – | 6.21 | 13 | 13 | 20 | –
O=C1O[C@@]23C[C@@H](C=CC2=C1C(O)c1ccc(F)cc1)N1CCCC[C@@H]13 (stereo in doubt; 4a-2-a) | 4.95 | 10 | 19.1 | 12.8 | – | – | – | – | – | –
N#Cc1ccc(C(O)C2=C3C=C[C@@H]4C[C@@]3(OC2=O)[C@H]2CCCCN42)cc1 (stereo in doubt; 4a-5) [listing 1 of 2 here] | – | – | – | – | 45.7 | – | – | – | – | –
N#Cc1cccc(C(O)C2=C3C=C[C@@H]4C[C@@]3(OC2=O)[C@H]2CCCCN42)c1 (some centres not stated) | – | – | – | – | 34.7 | 7.08 | 15.6 | 17.9 | 24.9 | –
O=C1O[C@@]23C[C@@H](C=CC2=C1C(O)c1ccc(C(F)(F)F)cc1)N1CCCC[C@@H]13 (stereo in doubt; 4a-6-a) | 2.78 | 2.23 | 8.27 | 8.8 | – | – | – | – | – | –
O=C1O[C@@]23C[C@@H](C=CC2=C1C(O)c1ccc(F)cc1)N1CCCC[C@@H]13 (stereo in doubt; 4a-2) [listing 1 of 2 here] | – | – | – | – | – | 5.01 | 12.8 | 10.1 | 19.8 | –
O=C1O[C@@]23C[C@@H](C=CC2=C1C(O)c1ccc(Cl)cc1)N1CCCC[C@@H]13 (stereo in doubt; 4a-3-b) | 6.2 | – | 19.9 | 12.5 | – | – | – | – | – | –
N#Cc1ccc(C(O)C2=C3C=C[C@@H]4C[C@@]3(OC2=O)[C@H]2CCCCN42)cc1 (stereo in doubt; 4a-5-b) | – | 14.1 | 18.9 | 12.1 | – | – | – | – | – | –
O=C1O[C@@]23C[C@@H](C=CC2=C1C(O)c1cccc(F)c1)N1CCCC[C@@H]13 (some centres not stated) | – | – | – | – | 34.9 | 8.01 | 16.8 | 16.1 | 27.1 | –
O=C1O[C@@]23C[C@@H](C=CC2=C1C(O)c1ccc(O)cc1)N1CCCC[C@@H]13 (some centres not stated) | – | – | – | – | 31.8 | 6.99 | 18.9 | 17.1 | 23 | –
O=C1O[C@@]23C[C@@H](C=CC2=C1C(O)c1cccc([N+](=O)[O-])c1)N1CCCC[C@@H]13 (some centres not stated) | – | – | – | – | 36.2 | 4.04 | 9.98 | 6.77 | 8.7 | –
Cc1ccc(C(O)C2=C3C=C[C@@H]4C[C@@]3(OC2=O)[C@H]2CCCCN42)cc1 (some centres not stated) | – | – | – | – | 27.1 | 8.81 | 9.07 | 7.09 | 15.1 | –
O=C1O[C@@]23C[C@@H](C=CC2=C1C(O)c1ccccc1Cl)N1CCCC[C@@H]13 (some centres not stated) | – | – | – | – | 42.4 | 7.01 | 10.4 | 9.16 | 19.9 | –

Structure (SMILES) | IC50 ([1]; a549) [µM] | IC50 ([2]; hepg2) [µM] | IC50 ([3]; sh-sy5y) [µM] | IC50 ([4]; hela) [µM] | inhibition [5] [%] | IC50 ([1]; Homo sapiens, A549, 72 h) [µM] | IC50 ([4]; Homo sapiens, HeLa, 72 h) [µM] | IC50 ([2]; Homo sapiens, HepG2, 72 h) [µM] | IC50 ([3]; Homo sapiens, SH-SY5Y, 72 h) [µM] | inhibition [6]
O=C1O[C@@]23C[C@@H](C=CC2=C1[C@H](O)c1ccc([N+](=O)[O-])cc1)N1CCCC[C@@H]13 | – | – | – | – | – | 2.23 | 8 | 4.19 | 8.48 | Dose-dependent effect
COc1ccc(C(O)C2=C3C=C[C@@H]4C[C@@]3(OC2=O)[C@H]2CCCCN42)cc1 (some centres not stated) | – | – | – | – | 31.6 | 10 | 10 | 17.8 | 22.5 | –
O=C1O[C@@]23C[C@@H](C=CC2=C1C(O)c1ccccc1F)N1CCCC[C@@H]13 (some centres not stated) | – | – | – | – | 42.3 | 6.89 | 13 | 10.1 | 22 | –
O=C1O[C@@]23C[C@@H](C=CC2=C1C(O)c1ccc(F)cc1)N1CCCC[C@@H]13 (stereo in doubt; 4a-2) [listing 2 of 2 here] | – | – | – | – | 49.8 | – | – | – | – | –
O=C1O[C@@]23C[C@@H](C=CC2=C1C(O)c1ccccc1[N+](=O)[O-])N1CCCC[C@@H]13 (some centres not stated) | – | – | – | – | 40.6 | 3.91 | 8.11 | 6.78 | 8.69 | –
N#Cc1ccccc1C(O)C1=C2C=C[C@@H]3C[C@@]2(OC1=O)[C@H]1CCCCN31 (some centres not stated) | – | – | – | – | 38.4 | 7.01 | 14.9 | 11.1 | 21.9 | –
O=C1O[C@@]23C[C@@H](C=CC2=C1C(O)c1ccc(Cl)cc1)N1CCCC[C@@H]13 (stereo in doubt; 4a-3-a) | 6.18 | 13.1 | 20.1 | 12.5 | – | – | – | – | – | –
O=C1O[C@@]23C[C@@H](C=CC2=C1C(O)c1ccc(F)cc1F)N1CCCC[C@@H]13 (some centres not stated) | – | – | – | – | 37.4 | 5.18 | 14.9 | 13.6 | 22.1 | –
O=C1O[C@@]23C[C@@H](C=CC2=C1C(O)c1ccccc1)N1CCCC[C@@H]13 (some centres not stated) | – | – | – | – | 24 | 7.05 | 21.4 | 20.1 | 25.4 | –
O=C1O[C@@]23C[C@@H](C=CC2=C1C(O)c1ccc([N+](=O)[O-])cc1[N+](=O)[O-])N1CCCC[C@@H]13 (some centres not stated) | – | – | – | – | 43.1 | 11.5 | 7.11 | 5.98 | 8.71 | –
N#Cc1ccc(C(O)C2=C3C=C[C@@H]4C[C@@]3(OC2=O)[C@H]2CCCCN42)cc1 (stereo in doubt; 4a-5) [listing 2 of 2 here] | – | – | – | – | – | 6.22 | 13 | 14.2 | 18.9 | –
O=C1O[C@@]23C[C@@H](C=CC2=C1C(O)c1ccc(F)cc1)N1CCCC[C@@H]13 (stereo in doubt; 4a-2-b) | 5.09 | 10.1 | 19 | 12.7 | – | – | – | – | – | –
O=C1O[C@@]23C[C@@H](C=CC2=C1C(O)c1ccc(Br)cc1)N1CCCC[C@@H]13 (stereo in doubt; 4a-4) [listing 1 of 2 here] | – | – | – | – | – | 6.32 | 12.8 | 14.1 | 22.3 | –
O=C1O[C@@]23C[C@@H](C=CC2=C1C(O)c1ccc(Br)cc1)N1CCCC[C@@H]13 (stereo in doubt; 4a-4) [listing 2 of 2 here] | – | – | – | – | 47.1 | – | – | – | – | –
O=C1O[C@@]23C[C@@H](C=CC2=C1C(O)c1ccc(C(F)(F)F)cc1)N1CCCC[C@@H]13 (stereo in doubt; 4a-6) | – | – | – | – | 53.6 | – | – | – | – | –
O=C1O[C@@]23C[C@@H](C=CC2=C1C(O)c1ccc(Cl)cc1)N1CCCC[C@@H]13 (stereo in doubt; 4a-3) [listing 2 of 2 here] | – | – | – | – | 48.9 | – | – | – | – | –
O=C1O[C@@]23C[C@@H](C=CC2=C1C(O)c1cccc(Br)c1)N1CCCC[C@@H]13 (some centres not stated) | – | – | – | – | 34.7 | 9.01 | 19.1 | 15.1 | 20.2 | –
CSc1ccc(C(O)C2=C3C=C[C@@H]4C[C@@]3(OC2=O)[C@H]2CCCCN42)cc1 (some centres not stated) | – | – | – | – | 30.9 | 9.05 | 17.8 | 16.7 | 21 | –

Reference: ChEMBL document CHEMBL3865794, “Novel securinine derivatives as topoisomerase I based antitumor agents” (Eur J Med Chem, 2016)
